Assay results: ChEMBL document CHEMBL3525985, “Regiospecificity and stereospecificity of human UDP-glucuronosyltransferases in the glucuronidation of estriol, 16-epiestriol, 17-epiestriol, and 13-epiestradiol” (Drug Metab Dispos, 2013)
Each block holds one compound with its values, some of them ahead of it.

Experiments:
Assay type in all cases: ADME
[1] = biological target: T1, UDP-glucuronosyltransferase 2B7 (Homo sapiens, UniProt P16662); experiment: Drug metabolism assessed as recombinant human C-terminal His-tagged UGT2B7-mediated 17-epiestriol-17-glucuronide formation at 4 mg after 5 hrs by NMR spectroscopic analysis in presence of UDPGA; settings: recombinant enzyme
T1 sequence (P16662 whole entry): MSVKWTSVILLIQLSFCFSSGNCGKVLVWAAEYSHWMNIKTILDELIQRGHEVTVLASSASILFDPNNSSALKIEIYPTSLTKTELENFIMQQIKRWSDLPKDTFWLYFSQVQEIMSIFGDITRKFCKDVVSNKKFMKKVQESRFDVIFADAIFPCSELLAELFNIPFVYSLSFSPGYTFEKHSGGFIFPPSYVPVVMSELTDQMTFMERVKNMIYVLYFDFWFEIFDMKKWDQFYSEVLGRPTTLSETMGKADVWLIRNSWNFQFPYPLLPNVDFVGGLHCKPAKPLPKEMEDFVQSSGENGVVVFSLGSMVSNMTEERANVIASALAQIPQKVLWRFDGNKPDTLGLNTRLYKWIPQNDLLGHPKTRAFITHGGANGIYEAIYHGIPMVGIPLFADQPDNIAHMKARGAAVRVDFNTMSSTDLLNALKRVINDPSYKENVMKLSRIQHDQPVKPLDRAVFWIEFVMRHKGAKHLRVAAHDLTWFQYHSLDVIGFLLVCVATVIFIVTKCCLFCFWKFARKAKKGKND
Outline: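 Preparative biosynthesis: 4 mg 17-epiestriol with fresh UGT2B7-enriched insect-cell homogenate (about 500 mg total protein) in 25 ml. Contained 50 mM phosphate pH 7.4, 10 mM MgCl₂, 50 mM UDPGA and 10% DMSO. Glucuronides fractionated by HPLC with 0.1% HCOOH eluent and 280 nm UV, then concentrated and lyophilized for NMR.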

[2] = biological target: T2, UDP-glucuronosyltransferase 2A1 (Homo sapiens, UniProt P0DTE4); experiment: Drug metabolism assessed as recombinant human C-terminal His-tagged UGT2A1-mediated 17-epiestriol-17-glucuronide formation at 200 uM after 15 to 60 mins by HPLC analysis in presence of UDPGA; settings: recombinant enzyme
T2 sequence (P0DTE4 whole entry): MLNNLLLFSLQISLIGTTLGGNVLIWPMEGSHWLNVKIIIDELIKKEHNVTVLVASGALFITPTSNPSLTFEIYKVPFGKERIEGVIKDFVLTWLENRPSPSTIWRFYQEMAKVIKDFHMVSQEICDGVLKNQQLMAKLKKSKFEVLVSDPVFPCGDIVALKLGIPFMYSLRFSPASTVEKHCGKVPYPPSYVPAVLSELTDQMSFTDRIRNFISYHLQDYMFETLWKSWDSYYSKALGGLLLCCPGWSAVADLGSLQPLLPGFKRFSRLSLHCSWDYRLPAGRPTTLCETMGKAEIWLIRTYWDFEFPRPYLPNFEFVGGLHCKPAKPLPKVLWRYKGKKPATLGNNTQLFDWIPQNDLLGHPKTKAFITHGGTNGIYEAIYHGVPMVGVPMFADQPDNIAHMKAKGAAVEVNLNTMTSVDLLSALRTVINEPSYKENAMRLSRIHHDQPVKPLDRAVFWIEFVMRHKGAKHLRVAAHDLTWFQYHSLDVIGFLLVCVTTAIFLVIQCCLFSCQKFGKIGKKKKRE
Outline: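 Screening at a single substrate concentration of 200 μM, in triplicate. The reaction used 5 or 50 µg of UGT-enriched insect cell membranes in 50 mM phosphate pH 7.4 with 10 mM MgCl₂ and 5 mM UDPGA, 10% final DMSO. Incubation was 15–60 min at 37°C. Perchloric acid stopped the reaction and supernatants were analysed by HPLC. Controls lacked UDPGA. Rates were normalized to relative UGT expression level.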

[3] = Drug metabolism in human intestine microsomes assessed as 16-epiestriol-17-glucuronide formation after 15 to 60 mins by Michaelis-Menten equation analysis in presence of UDPGA
Outline: (§1)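 Pooled human intestine microsomes (6 donors), 0.5 or 10 µg, with alamethicin at 5% of total protein. Incubated with 50 mM phosphate pH 7.4, 10 mM MgCl₂, 5 mM UDPGA and 10% DMSO for 15–60 min at 37°C. Each glucuronide regioisomer quantified by HPLC, in triplicate, with substrate consumption at or below 10%.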

[4] = biological target: T2, UDP-glucuronosyltransferase 2A1; experiment: Drug metabolism assessed as recombinant human C-terminal His-tagged UGT2A1-mediated estriol-16-glucuronide formation after 15 to 60 mins by Michaelis-Menten equation analysis in presence of UDPGA; settings: recombinant enzyme
[5] = biological target: T3, UDP-glucuronosyltransferase 2B4 (Homo sapiens, UniProt P06133); experiment: Drug metabolism assessed as recombinant human C-terminal His-tagged UGT2B4-mediated estriol-16-glucuronide formation after 15 to 60 mins by Michaelis-Menten equation analysis in presence of UDPGA; settings: recombinant enzyme
T3 sequence (P06133 whole entry): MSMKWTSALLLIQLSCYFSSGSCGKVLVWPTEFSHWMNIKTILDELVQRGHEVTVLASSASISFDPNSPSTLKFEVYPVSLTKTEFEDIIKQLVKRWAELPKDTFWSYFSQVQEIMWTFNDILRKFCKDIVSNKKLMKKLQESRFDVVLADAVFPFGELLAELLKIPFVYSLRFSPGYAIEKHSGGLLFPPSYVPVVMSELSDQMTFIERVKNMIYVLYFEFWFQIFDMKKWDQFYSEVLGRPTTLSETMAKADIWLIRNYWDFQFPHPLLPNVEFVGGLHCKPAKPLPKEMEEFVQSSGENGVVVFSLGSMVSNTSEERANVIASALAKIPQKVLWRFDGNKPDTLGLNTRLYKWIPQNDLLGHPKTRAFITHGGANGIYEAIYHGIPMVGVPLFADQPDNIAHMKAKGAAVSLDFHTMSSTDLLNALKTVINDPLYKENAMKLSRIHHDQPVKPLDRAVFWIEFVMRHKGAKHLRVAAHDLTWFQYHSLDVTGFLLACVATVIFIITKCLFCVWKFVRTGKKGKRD

Liver microsome = experiment: Drug metabolism in human liver microsomes assessed as estriol-3-glucuronide formation after 15 to 60 mins by Michaelis-Menten equation analysis in presence of UDPGA
Outline: as §1, with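 “liver” for “intestine”, “(30” for “(6”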

[6] = Drug metabolism in human intestine microsomes assessed as estriol-16-glucuronide formation after 15 to 60 mins by Michaelis-Menten equation analysis in presence of UDPGA; outline: as §1
[7] = Drug metabolism in human intestine microsomes assessed as estriol-17-glucuronide formation after 15 to 60 mins by Michaelis-Menten equation analysis in presence of UDPGA; outline: as §1

Drug metabolism [1]: metabolite_detected
Drug metabolism [2]: metabolite_detected
Structure (SMILES): C[C@]12CC[C@@H]3c4ccc(O)cc4CC[C@H]3[C@@H]1C[C@@H](O)[C@H]2O

Km [3]: 1.17 mM
Vmax [3]: 2324 pmol/min/mg
Structure (SMILES): C[C@]12CC[C@@H]3c4ccc(O)cc4CC[C@H]3[C@@H]1C[C@H](O)[C@@H]2O [EPIESTRIOL]

Drug metabolism [4]: 4 pmol/min/mg
Drug metabolism [5]: 4 pmol/min/mg
Km (Liver microsome): 313 µM
Vmax (Liver microsome): 95 pmol/min/mg
Km [6]: 5.1 µM
Vmax [6]: 953 pmol/min/mg
Km [7]: 1.12 mM
Vmax [7]: 2095 pmol/min/mg
Structure (SMILES): C[C@]12CC[C@@H]3c4ccc(O)cc4CC[C@H]3[C@@H]1C[C@@H](O)[C@@H]2O [ESTRIOL]
